Like-named read-outs stand apart in the source and are kept apart here.
Legend:
[1] = assay type: in vivo, human
[2] = assay type: in vivo, human; conditions: for T½ / Tlag / AUC(0-t) / AUC(0-inf) / Cmax / Tmax / half-life / Vd/F: Study B part 1, siponimod 0.25 mg single dose; for AUC / AUC(0-t) / AUC(0-inf) / Cmax / Tmax / half-life / Vd/F: human, plasma, oral, 0.25 mg; for AUC: AUC24, Study B part 1, siponimod 0.25 mg single dose; for AUC(0-t): AUClast; for half-life: T½; for Vd/F: VZ/F
[3] = cited from earlier work
[4] = Study A: safety/tolerability; assay type: in vivo, human
Summary of the method: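 Healthy adults; open-label, two-period, single-sequence design. Period 1: single oral 4 mg test compound on day 1. Period 2: azole CYP2C9 inhibitor 200 mg twice on day 1, then 200 mg once daily days 2–19, with 4 mg test compound on day 3. Washout 14–21 days. Safety covered all AEs and SAEs, physical exams, vital signs, ECG and lab tests, in everyone given at least one dose.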

CYP3A4 = conditions: cited from earlier work
[5] = same dosing regimen, ref unpublished data; cited from earlier work
CYP2C9 = conditions: cited from earlier work
[6] = assay type: in vivo, human; conditions: for Tlag / Tmax: median (range)
[7] = cited from earlier work; remark: listed apart in the source
[8] = Study B: safety/tolerability; assay type: in vivo, human
Summary of the method: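 Healthy subjects genotyped for CYP2C9. Part 1: single oral 0.25 mg test compound to *1/*1 (n = 12), *2/*3 (n = 6) and *3/*3 (n = 6), then 42-day washout. Part 2: poor metabolisers only, 0.25 mg on days 1–2 and 0.5 mg on day 3. Safety covered all AEs and SAEs, cardiac monitoring, haematology, blood chemistry and urinalysis, in all dosed subjects.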

[9] = cited from earlier work; remark: listed apart in the source
[10] = CYP2C9*1/*1, geometric mean (CV%)
[11] = CYP2C9*2/*3, geometric mean (CV%)
[12] = CYP2C9*3/*3, geometric mean (CV%)
[13] = single-ascending dose 0.1–75 mg

CCc1cc(/C(C)=N/OCc2ccc(C3CCCCC3)c(C(F)(F)F)c2)ccc1CN1CC(C(=O)O)C1 [Siponimod]
AUC24 on day 3 higher versus the dose titration study data ([1]; Study B part 2, CYP2C9*2/*3, comparison with ref 15): 1.4 fold
AUC24 on day 3 higher versus the dose titration study data ([1]; Study B part 2, CYP2C9*3/*3, comparison with ref 15): 1.7 fold
Tmax ([1]; human, plasma, po, 0.5 mg): 6 h
AUC ([1]; human, plasma, po, 0.5 mg, AUC24, Study B part 2, day 3, CYP2C9*2/*3, mean): 0.125 µg·h/mL
AUC ([1]; human, plasma, po, 0.5 mg, AUC24, Study B part 2, day 3, CYP2C9*3/*3, mean): 0.148 µg·h/mL
T½ [2, 10]: 28.1 (18.5) h
Tlag ([2]; CYP2C9*1/*1, median (range)): 0.25 (0.00–0.50) h
T½ [2, 11]: 50.9 (31.7) h
Tlag ([2]; CYP2C9*2/*3, median (range)): 0.25 (0.00–0.50) h
Tlag ([2]; CYP2C9*3/*3, median (range)): 0.50 (0.00–0.50) h
AUC [2, 10]: 0.0316 µg·h/mL
AUC [2, 11]: 0.0447 µg·h/mL
AUC [2, 12]: 0.0427 µg·h/mL
AUC(0-t) [2, 10]: 0.0686 µg·h/mL
AUC(0-t) [2, 11]: 0.14 µg·h/mL
AUC(0-t) [2, 12]: 0.266 µg·h/mL
AUC(0-inf) [2, 10]: 0.0705 µg·h/mL
AUC(0-inf) [2, 11]: 0.144 µg·h/mL
AUC(0-inf) [2, 12]: 0.271 µg·h/mL
Cmax [2, 11]: 2.45 ng/mL
Cmax [2, 12]: 2.35 ng/mL
Tmax ([2]; CYP2C9*1/*1, median (range)): 4 h
Tmax ([2]; CYP2C9*2/*3, median (range)): 5 h
Tmax ([2]; CYP2C9*3/*3, median (range)): 4 h
half-life [2, 11]: 51 h
half-life [2, 12]: 126 h
Vd/F [2, 10]: 144 L
Vd/F [2, 11]: 127 L
Vd/F [2, 12]: 167 L
Single-dose maximum tolerated dose (MTD) ([3]; healthy subjects, single-ascending dose range study, ref unpublished data): 25 mg
Earliest time measurable in plasma postdose ([3]; single-ascending dose 0.1–75 mg, 98 healthy subjects): 0.25 h
Time at which Cmax was reached postdose [3, 13]: 3 to 8 h
Time at which Cmax was reached, minimum–maximum [3, 13]: 0.25 to 24 h
T½, mean range ([3]; single-ascending dose study, ref unpublished data): 27 to 57 h
Deaths or SAEs ([4]; Study A): No deaths or SAEs were reported
Subjects who experienced AEs ([4]; Study A period 1, siponimod 4 mg alone): 79%
Subjects who experienced AEs ([4]; Study A period 2, siponimod + fluconazole): 73%
Contribution of CYP3A4 to metabolism (formation of M5) (CYP3A4): 18.5%
Tmax observed in historical data [5]: 1.35 h
Contribution of CYP2C9 to metabolism (formation of M5) (CYP2C9): 79.2%
Contribution of the CYP2C9 pathway to total metabolic clearance (fm) (CYP2C9; determined in vitro): 79%
Increase in Cmax in the presence of fluconazole ([6]; Study A): 10%
Tlag ([6]; Study A, siponimod 4 mg + steady-state fluconazole): 0 (0–0) h
CL/F ([6]; Study A, siponimod 4 mg alone, geometric mean (CV%)): 3.6 L/h
Tlag ([6]; Study A, siponimod 4 mg alone): 0.25 (0–0.5) h
Tmax ([6]; Study A, siponimod 4 mg alone): 4.0 (2.0–8.1) h
AUC(0-inf) ([6]; human, plasma, oral, 4 mg): 1.12 µg·h/mL
Cmax ([6]; human, plasma, oral, 4 mg): 31.2 ng/mL
Vd/F ([6]; human, plasma, oral, 4 mg): 210 L
Tmax ([6]; human, plasma, oral, 4 mg, Tmax, Study A, siponimod 4 mg alone): ~4 h
AUC(0-t) ([6]; human, plasma, po, 4 mg): 1.11 µg·h/mL
Predicted increase in siponimod AUC in the presence of fluconazole ([7]; SimCYP simulation): two to three
First-pass effect estimated by SimCYP ([7]; ref unpublished data): ~5 % of the administered dose
Deaths or SAEs ([8]; Study B): No deaths or SAEs were reported
Subjects reporting at least one AE ([8]; Study B part 2, 12 subjects): 25%
Headache (most prevalent AE) incidence ([8]; Study B, in both parts): 8.3%
Tolerability of multiple doses ([9]; doses up to 20 mg daily for 28 days): well tolerated
Time to steady-state of plasma siponimod ([9]; multiple-ascending dose 0.3–20 mg, 28 days, 48 healthy subjects): approximately 6 days
Effective elimination half-life (T½) ([9]; multiple-ascending dose 0.3–20 mg, range): 22 to 38 h

Source: PMC6373376 (Clinical Pharmacokinetics, 2018)
